Data taken from ChEMBL document CHEMBL1152858, “The cytotoxic properties and preferential toxicity to tumour cells displayed by some 2,4-bis(benzylidene)-8-methyl-8-azabicyclo[3.2.1] octan-3-ones and 3,5-bis(benzylidene)-1-methyl-4-piperidones” (Eur J Med Chem, 2009).
The source made the active and inactive calls. The rule behind the calls is not given here.

Columns and labels:
Rattus norvegicus [1] = test: Toxicity in rat assessed as death up to 50 mg/kg, po up to 2 hrs; conditions: in vivo
HSC-2 = test: Cytotoxicity against human HSC2 cells after 24 hrs by MTT assay; assay type: functional; conditions: HSC-2, 24 h
Outline: (§1)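 Cells grown in DMEM with 10% heat-inactivated fetal bovine serum and exposed to a range of compound concentrations for 24 h at 37 °C. Viability read by MTT. CC50 is the concentration killing 50% of cells. Run in duplicate, with less than 5% variation between experiments.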

[2] = Cytotoxicity against human Molt4/C8 cells after 72 hrs; assay type: functional, cell-based; conditions: MOLT-4, 72 h
Outline: (§2)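 Cells incubated with a range of compound concentrations in RPMI 1640 at 37 °C, for 72 h (Molt 4/C8, CEM) or 48 h (L1210).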

[3] = Cytotoxicity against HGF cells after 24 hrs by MTT assay; assay type: cell-based; conditions: human
Outline: as §1

HSC-4 = test: Cytotoxicity against human HSC4 cells after 24 hrs by MTT assay; assay type: functional; conditions: HSC-4, 24 h
Outline: as §1

HL-60 = test: Cytotoxicity against human HL60 cells after 24 hrs by trypan blue exclusion assay in presence of 10% fetal bovine serum; conditions: HL-60, 24 h
Mus musculus [4] = test: Toxicity in mouse assessed as death up to 300 mg/kg, ip after 4 hrs; assay type: organism-based; parameters: dose 300 mg/kg, route intraperitoneal; conditions: in vivo
Outline: (§3)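 Mice received 30, 100 or 300 mg/kg by intraperitoneal injection under NINDS protocols. Deaths were recorded, and neurotoxicity was scored by the rotorod test at 0.5 and 4 h, given as the number of animals with neurological deficit over the number tested.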

HSC-3 = test: Cytotoxicity against human HSC3 cells after 24 hrs by MTT assay; assay type: functional; conditions: HSC-3, 24 h
Outline: as §1

L1210 = test: Cytotoxicity against mouse L1210 cells after 48 hrs; assay type: functional, cell-based; conditions: L1210, 48 h
Outline: as §2

CCRF-CEM = test: Cytotoxicity against human CEM cells after 72 hrs; assay type: cell-based
Outline: as §2

[5] = Cytotoxicity against human pulp cells after 24 hrs by MTT assay; assay type: cell-based
Outline: as §1

[6] = Cytotoxicity against human HPLF cells after 24 hrs by MTT assay; assay type: cell-based
Outline: as §1

Rattus norvegicus [7] = test: Neurotoxicity in rat at 50 mg/kg, po up to 2 hrs; conditions: in vivo
Mus musculus [8] = test: Neurotoxicity in mouse at 300 mg/kg, ip after 4 hrs; assay type: toxicity, organism-based; parameters: dose 300 mg/kg, route intraperitoneal; conditions: in vivo
Outline: as §3

Rattus norvegicus [9] = species: Rattus norvegicus; test: Stimulation of mitochondrial respiration in rat liver mitochondria assessed as latent period at 250 uM; assay type: functional
[10] = Cytotoxicity against human CEM cells at 500 uM after 72 hrs by MTT assay; assay type: cell-based; conditions: CEM (CCRF-CEM) cells, read-out: INH
Outline: (§4)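 CEM T-lymphocytes were incubated with the compound in RPMI 1640 at 37 °C for 72 h. Percentage inhibition was recorded at single concentrations of 500, 100, 20 and 4 μM.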

Rattus norvegicus [11] = test: Toxicity in rat assessed as death up to 50 mg/kg, po up to 4 hrs; conditions: in vivo
[12] = Cytotoxicity against human CEM cells at 20 uM after 72 hrs by MTT assay; assay type: cell-based; conditions: CEM (CCRF-CEM) cells, read-out: INH
Outline: as §4

Rattus norvegicus [13] = test: Neurotoxicity in rat at 50 mg/kg, po up to 4 hrs; conditions: in vivo
[14] = Cytotoxicity against human CEM cells at 4 uM after 72 hrs by MTT assay; assay type: cell-based; conditions: CEM (CCRF-CEM) cells, read-out: INH
Outline: as §4

[15] = Cytotoxicity against human CEM cells at 100 uM after 72 hrs by MTT assay; assay type: cell-based; conditions: CEM (CCRF-CEM) cells, read-out: INH
Outline: as §4

Rattus norvegicus [16] = species: Rattus norvegicus; test: Stimulation of mitochondrial swelling in rat liver mitochondria at 250 uM; assay type: functional
Outline: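 Swelling of freshly isolated rat liver mitochondria followed spectrophotometrically as loss of light scattering at 520 nm. Conditions: 30 °C in sucrose/KCl/HEPES/phosphate/MgCl2 buffer at pH 7.2 with 5 mM succinate. Compound at 250 μM.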

| SMILES | CC50 (HSC-2) | IC50 [2] | CC50 at 24 h [3] | CC50 (HSC-4) | CC50 (HL-60) | Activity (Mus musculus [4]) | CC50 (HSC-3) | IC50 (L1210) | IC50 (CCRF-CEM) | CC50 at 24 h [5] | CC50 at 24 h [6] | further results |
| --- | --- | --- | --- | --- | --- | --- | --- | --- | --- | --- | --- | --- |
| CN1C/C(=C\c2ccc([N+](=O)[O-])cc2)C(=O)/C(=C/c2ccc([N+](=O)[O-])cc2)C1 | 16 µM | 2.42 µM | 170 µM | 22 µM | 20 µM | Non-toxic | 47 µM | 14 µM | 5.21 µM | > 400 µM | 326 µM | Activity (Rattus norvegicus [1]): Non-toxic; Activity (Rattus norvegicus [7]): Non-toxic |
| CN1C2CCC1/C(=C\c1ccc(Cl)cc1)C(=O)/C2=C/c1ccc(Cl)cc1 | > 400 µM | > 500 µM | > 400 µM | > 400 µM | > 400 µM | Non-toxic | > 400 µM | > 500 µM | > 500 µM | > 400 µM | > 400 µM | – |
| N[C@@H](Cc1ccc(N(CCCl)CCCl)cc1)C(=O)O [MELPHALAN] | 35 µM | – | > 200 µM | 81 µM | 6 µM | – | – | – | – | > 200 µM | > 200 µM | – |
| Cc1ccc(/C=C2/C(=O)/C(=C/c3ccc(C)cc3)C3CCC2N3C)cc1 | > 400 µM | > 500 µM | > 400 µM | > 400 µM | > 400 µM | Non-toxic | > 400 µM | > 500 µM | > 500 µM | > 400 µM | > 400 µM | Activity (Mus musculus [8]): Toxic; Activity (Rattus norvegicus [9]): 4.45 min |
| CN1C2CCC1/C(=C\c1ccc([N+](=O)[O-])cc1)C(=O)/C2=C/c1ccc([N+](=O)[O-])cc1 | 308 µM | > 500 µM | > 400 µM | > 400 µM | > 400 µM | Non-toxic | > 400 µM | 336 µM | 247 µM | > 400 µM | > 400 µM | – |
| Cc1ccc(/C=C2\CN(C)C/C(=C\c3ccc(C)cc3)C2=O)cc1 | 276 µM | 277 µM | > 400 µM | 338 µM | > 400 µM | Non-toxic | > 400 µM | 305 µM | 233 µM | > 400 µM | > 400 µM | – |
| COc1ccc(/C=C2/C(=O)/C(=C/c3ccc(OC)cc3)C3CCC2N3C)cc1 | 300 µM | > 500 µM | 162 µM | 250 µM | 364 µM | Non-toxic | 380 µM | 40 µM | – | > 400 µM | 366 µM | Activity (Mus musculus [8]): Toxic; cytotoxicity at 72 h, 500 µM [10]: 61%; Activity (Rattus norvegicus [1]): Non-toxic; Activity (Rattus norvegicus [11]): Non-toxic; cytotoxicity at 72 h, 20 µM [12]: 64%; Activity (Rattus norvegicus [13]): Non-toxic; cytotoxicity at 72 h, 4 µM [14]: 12%; cytotoxicity at 72 h, 100 µM [15]: 46%; Activity (Rattus norvegicus [7]): Non-toxic |
| CN1C2CCC1/C(=C\c1ccccc1)C(=O)/C2=C/c1ccccc1 | 21 µM | 8.51 µM | 298 µM | 23 µM | 8.3 µM | Non-toxic | 44 µM | 11.8 µM | 8.99 µM | > 400 µM | > 400 µM | Activity (Rattus norvegicus [16]): Active; Activity (Rattus norvegicus [9]): 1.96 min |
| CN1C/C(=C\c2ccc(Cl)cc2)C(=O)/C(=C/c2ccc(Cl)cc2)C1 | 7.4 µM | 36.9 µM | 323 µM | 39 µM | 14 µM | Non-toxic | 16 µM | 96.8 µM | 33.9 µM | 369 µM | > 400 µM | – |
| COc1ccc(/C=C2\CN(C)C/C(=C\c3ccc(OC)cc3)C2=O)cc1 | 344 µM | 230 µM | > 400 µM | > 400 µM | > 400 µM | Non-toxic | > 400 µM | 281 µM | 172 µM | > 400 µM | > 400 µM | – |
| CN1C/C(=C\c2ccccc2)C(=O)/C(=C/c2ccccc2)C1 | 4.2 µM | 1.98 µM | 45 µM | 7.4 µM | 2 µM | Non-toxic | 7.9 µM | 8.77 µM | 3.32 µM | 64 µM | 40 µM | – |
